{"data": "Experimental data from different studies", "note": "Each line is one published result; the experiments were not run side by side."}
{"Compound": "NCCC(=O)NCc1ccccc1", "cell line": "DH82", "effect on": "PGE2 release", "mode": "inhibitor", "method": "ELISA", "time": "24 h", "setting": "LPS-stimulated", "IC50": "122 µM"}
{"Compound": "C=C(F)C(=O)N1CCN(c2nc(OC[C@@H]3CCCN3C)nc3c2CCN(c2cccc4cccc(Cl)c24)C3)C[C@@H]1CC#N", "cell line": "AGS", "effect on": "cell growth or viability", "method": "ATP luminescence", "setting": "3D culture", "IC50": "> 1 µM"}
{"Compound": "Cc1nc2cccc(N)c2c(=O)n1C1CCC(=O)NC1=O (stereo not shown)", "cell line": "NCI-H929", "effect on": "cell growth or viability", "method": "CCK-8", "time": "96 h", "IC50": "< 0.33 µM"}
{"Compound": "CCCOc1nc(-c2cccc(O)c2)cc(-c2cc3cc(OC)ccc3nc2N2CCOCC2)c1C#N", "cell line": "NFS-60", "effect on": "cell growth or viability", "method": "MTT", "time": "72 h", "IC50": "0.0646 µM"}
{"Compound": "C=CC(=O)N1CCN(c2nc(=O)n(-c3c(C)ccnc3C(C)C)c3nc(-c4c(O)cccc4F)c(F)cc23)[C@@H](C)C1", "cell line": "PC-9", "effect on": "cell growth or viability", "method": "ATP luminescence", "IC50": "> 10 µM"}
{"Compound": "COc1cc2c3c(n(CCCN4CCOCC4)c(=O)c2cc1OC)-c1nc2c(cc1C3=O)OCO2", "cell line": "Raji", "effect on": "cell growth or viability", "method": "MTS", "time": "72 h", "IC50": "0.374 µM"}
{"Compound": "CCCOc1nc(-c2cccc(O)c2)cc(-c2cc3ccccc3nc2N2CCOCC2)c1C#N", "cell line": "NFS-60", "effect on": "cell growth or viability", "method": "MTT", "time": "72 h", "IC50": "0.151 µM"}
{"Compound": "COCCC(=O)NCc1ccccc1", "cell line": "DH82", "effect on": "PGE2 release", "mode": "inhibitor", "method": "ELISA", "time": "24 h", "setting": "LPS-stimulated", "IC50": "126 µM"}
{"Compound": "COc1ccc(-c2cc(-c3cccc(Br)c3)c3c(=O)n(C)c(=O)n(C)c3n2)cc1", "cell line": "HCT-116", "effect on": "cell growth or viability", "method": "MTT", "time": "48 h", "IC50": "7.88 µM"}
{"Compound": "CCOc1nc(-c2cccc(O)c2)cc(-c2cc3cc(Cl)ccc3nc2N2CCOCC2)c1C#N", "cell line": "NFS-60", "effect on": "cell growth or viability", "method": "MTT", "time": "72 h", "IC50": "0.113 µM"}
{"Compound": "COc1cc2c3c(n(CCCNCCO)c(=O)c2cc1OC)-c1nc2c(cc1C3=O)OCO2", "cell line": "Raji", "effect on": "cell growth or viability", "method": "MTS", "time": "72 h", "IC50": "0.132 µM"}
{"Compound": "COc1ccc(-c2cc(-c3ccccc3Cl)c3c(=O)n(C)c(=O)n(C)c3n2)cc1", "cell line": "HCT-116", "effect on": "cell growth or viability", "method": "MTT", "time": "48 h", "IC50": "14.1 µM"}
{"Compound": "COc1cc2c3c(n(CCCn4ccnc4)c(=O)c2cc1OC)-c1nc2c(cc1C3=O)OCO2", "cell line": "Raji", "effect on": "cell growth or viability", "method": "MTS", "time": "72 h", "IC50": "0.204 µM"}
{"Compound": "O=C(CCNNC(=O)c1ccncc1)NCc1ccccc1", "cell line": "DH82", "effect on": "NO release", "mode": "inhibitor", "method": "Griess", "time": "24 h", "setting": "LPS-stimulated", "IC50": "> 200 µM"}
{"Compound": "Cc1c(C(=O)O)ccc2c3n(nc12)[C@@H]1[C@H](C3)N(CC2CC2)[C@@]2(C(=O)Nc3cc(Cl)ccc32)[C@H]1c1cccc(Cl)c1F", "cell line": "SK-OV-3", "effect on": "cell growth or viability", "method": "ATP luminescence", "IC50": "> 50 µM"}
{"Compound": "O=C(CCO)NCc1ccccc1", "cell line": "DH82", "effect on": "PGE2 release", "mode": "inhibitor", "method": "ELISA", "time": "24 h", "setting": "LPS-stimulated", "IC50": "49.4 µM"}
{"Compound": "CC(C)c1ccccc1[C@@H]1CCCN1C1CC2(CCN(c3ccc(C(=O)NS(=O)(=O)c4ccc(NC[C@H]5CC[C@](C)(O)CC5)c([N+](=O)[O-])c4)c(Oc4cnc5[nH]ccc5c4)c3)CC2)C1", "cell line": "DOHH-2", "effect on": "cell growth or viability", "method": "ATP luminescence", "time": "48 h", "IC50": "0.0065 µM"}
{"Compound": "NC(=O)c1ccncc1", "cell line": "DH82", "effect on": "NO release", "mode": "inhibitor", "method": "Griess", "time": "24 h", "setting": "LPS-stimulated", "IC50": "> 200 µM"}
{"Compound": "CCCOc1nc(-c2cccc(O)c2)cc(-c2cc3cc(Cl)ccc3nc2N2CCOCC2)c1C#N", "cell line": "NFS-60", "effect on": "cell growth or viability", "method": "MTT", "time": "72 h", "IC50": "0.244 µM"}
